Data from ChEMBL document CHEMBL3227917, “Structure-activity relationships of dimeric Catharanthus alkaloids. 2. Experimental antitumor activities of N-substituted deacetylvinblastine amide (vindesine) sulfates” (J Med Chem, 1979).

Columns and labels:
Mus musculus [1] = test: Toxicity in C3H mouse allografted with mouse Gardner lymphosarcoma assessed as lethality at 0.40 mg/kg, ip administered daily for 8 to 10 days; type: organism-based; design: dose 0.4 mg/kg, route intraperitoneal; conditions: in vivo, 0.4 mg/kg
Method in brief: (§1)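 Tumor-bearing mice given sulfate salts ip daily for 8–10 days; values are the average of one or more tests. Toxic means lethal to ≥5 of 10 animals per group.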

Mus musculus [2] = test: Toxicity in C3H mouse allografted with mouse Gardner lymphosarcoma assessed as lethality at 0.20 mg/kg, ip administered daily for 8 to 10 days; type: organism-based; design: dose 0.2 mg/kg, route intraperitoneal; conditions: in vivo, 0.2 mg/kg; method in brief: as §1
[3] = Antitumor activity against mouse Gardner lymphosarcoma allografted in C3H mouse assessed as tumor growth inhibition at 0.10 mg/kg, ip administered daily for 8 to 10 days; type: functional; conditions: route intraperitoneal, read-out: TGI
Method in brief: (§2)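 Gardner lymphosarcoma in C3H mice; sulfate salts unless noted, given ip daily for 8–10 days, treatment starting 8 days after tumor implantation. Tumor growth inhibition scored as –, 0–25%; +, 26–50%; ++, 51–75%; +++, 76–100%; T, lethal to ≥5 of 10 animals per group. Average of one or more tests.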

[4] = Antitumor activity against mouse Gardner lymphosarcoma allografted in C3H mouse assessed as tumor growth inhibition at 0.05 mg/kg, ip administered daily for 8 to 10 days; type: functional; conditions: route intraperitoneal, read-out: TGI; method in brief: as §2
[5] = Antitumor activity against mouse Gardner lymphosarcoma allografted in C3H mouse assessed as tumor growth inhibition at 0.30 mg/kg, ip administered daily for 8 to 10 days; type: functional; conditions: route intraperitoneal, read-out: TGI; method in brief: as §2
[6] = Antitumor activity against mouse Gardner lymphosarcoma allografted in C3H mouse assessed as tumor growth inhibition at 0.40 mg/kg, ip administered daily for 8 to 10 days; type: functional; conditions: route intraperitoneal, read-out: TGI; method in brief: as §2
B16 [7] = test: Antitumor activity against mouse B16 cells allografted in C57BL/6 mouse assessed as prolongation of host survival at 0.90 mg/kg, ip administered on days 1,5 and 9; type: functional; conditions: route intraperitoneal
Method in brief: (§3)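 B16 melanoma cells (10⁶ inoculum) implanted ip in C57BL/6 mice; groups of 10. Sulfate salts unless noted, given ip on days 1, 5 and 9. Single test. Survival prolongation is expressed as percent versus controls, with survivors counted on day 60. Toxic means deaths of ≥5 of 10 animals before the first control death.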

Mus musculus [8] = test: Toxicity in C57BL/6 mouse allografted with mouse B16 cells assessed as animal death at 1.20 mg/kg, ip administered on days 1,5 and 9; type: organism-based; design: dose 1.2 mg/kg, route intraperitoneal; conditions: in vivo, 1.2 mg/kg; method in brief: as §3
[9] = Antitumor activity against mouse Gardner lymphosarcoma allografted in C3H mouse assessed as tumor growth inhibition at 0.20 mg/kg, ip administered daily for 8 to 10 days; type: functional; conditions: route intraperitoneal, read-out: TGI; method in brief: as §2
B16 [10] = test: Antitumor activity against mouse B16 cells allografted in C57BL/6 mouse assessed as prolongation of host survival at 0.60 mg/kg, ip administered on days 1,5 and 9; type: functional; conditions: route intraperitoneal; method in brief: as §3
CHO [11] = test: Mitotic arrest in CHO cells assessed as increase in cell accumulation at 0.2 ug/ml; type: functional, Cricetulus griseus
Method in brief: (§4)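 Chinese hamster ovary cells in tissue culture, scored for mitotic arrest as increase in cells in mitotic arrest over control: +++, 40–50%; ++, 15–40%; +, 10–15%; ±, 7–10%; –, 3–7%. Cytotoxicity noted separately.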

P388/VCR [12] = test: Antitumor activity against mouse P388/VCR cells allografted in B6D2F1 mouse assessed as increase in host lifespan at 0.90 mg/kg, ip administered on days 1, 5 and 9; type: functional; conditions: dose 0.9 mg/kg; route intraperitoneal
Method in brief: (§5)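 P388/VCR leukemia in groups of 10 B6D2F1 mice, run at Lilly using the cell strain received from NCI. Sulfate salts given ip on days 1, 5 and 9. Read-out is percent increase in lifespan.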

P388/VCR [13] = test: Antitumor activity against mouse P388/VCR cells allografted in B6D2F1 mouse assessed as increase in host lifespan at 1.20 mg/kg, ip administered on days 1, 5 and 9; type: functional; conditions: dose 1.2 mg/kg; route intraperitoneal; method in brief: as §5
P388/VCR [14] = test: Antitumor activity against mouse P388/VCR cells allografted in B6D2F1 mouse assessed as increase in host lifespan at 0.60 mg/kg, ip administered on days 1, 5 and 9; type: functional; conditions: dose 0.6 mg/kg; route intraperitoneal; method in brief: as §5
CHO [15] = test: Mitotic arrest in CHO cells assessed as increase in cell accumulation at 0.002 ug/ml; type: functional, Cricetulus griseus; method in brief: as §4
CHO [16] = test: Mitotic arrest in CHO cells assessed as increase in cell accumulation at 0.02 ug/ml; type: functional, Cricetulus griseus; method in brief: as §4
Mus musculus [17] = test: Toxicity in C3H mouse allografted with mouse Gardner lymphosarcoma assessed as lethality at 0.5 mg/kg, ip administered daily for 8 to 10 days; type: organism-based; design: dose 0.5 mg/kg, route intraperitoneal; conditions: in vivo; method in brief: as §1
[18] = Antitumor activity against mouse P1534 cells allografted in DBA2 mouse assessed as tumor growth inhibition at 0.20 mg/kg, ip administered daily for 8 to 10 days; type: functional; conditions: route intraperitoneal, read-out: TGI
Method in brief: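 P1534(J) leukemia implanted sc in DBA2 mice; sulfate salts dosed ip daily for 8–10 days. Growth inhibition scored –, 0–25%; +, 26–50%; ++, 51–75%; +++, 76–100%; T, lethal to ≥5 of 10 animals per group. Average of one or more tests.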

[19] = Antitumor activity against mouse Gardner lymphosarcoma allografted in C3H mouse assessed as tumor growth inhibition at 0.25 mg/kg, ip administered daily for 8 to 10 days; type: functional; conditions: route intraperitoneal, read-out: TGI; method in brief: as §2
[20] = Antitumor activity against mouse Gardner lymphosarcoma allografted in C3H mouse assessed as tumor growth inhibition at 0.125 mg/kg, ip administered daily for 8 to 10 days; type: functional; conditions: route intraperitoneal, read-out: TGI; method in brief: as §2
[21] = Antitumor activity against mouse Gardner lymphosarcoma allografted in C3H mouse assessed as tumor growth inhibition at 0.5 mg/kg, ip administered daily for 8 to 10 days; type: functional; conditions: route intraperitoneal, read-out: TGI; method in brief: as §2

Compound	Activity (Mus musculus [1])	inhibition in vivo at 0.1 mg/kg [3]	survival at 0.9 mg/kg (B16 [7])	Activity (Mus musculus [8])	inhibition in vivo at 0.2 mg/kg [9]	survival at 0.6 mg/kg (B16 [10])	also measured
C=CC(=O)OCCNC(=O)[C@@]1(O)[C@H](O)[C@]2(CC)C=CCN3CC[C@@]4(c5cc([C@@]6(C(=O)OC)C[C@@H]7CN(CCc8c6[nH]c6ccccc86)C[C@](O)(CC)C7)c(OC)cc5N(C)[C@@H]14)[C@@H]32	Toxic	76%					Activity (Mus musculus [2]): Toxic; inhibition in vivo at 0.05 mg/kg [4]: 51%
CC[C@]1(O)C[C@H]2CN(CCc3c([nH]c4ccccc34)[C@@](C(=O)OC)(c3cc4c(cc3OC)N(C)[C@H]3[C@@](O)(C(=O)NCCS)[C@H](O)[C@]5(CC)C=CCN6CC[C@]43[C@@H]65)C2)C1.O=S(=O)(O)O		0%	141%	Toxic	26%	170%	inhibition in vivo at 0.3 mg/kg [5]: 51%; inhibition in vivo at 0.4 mg/kg [6]: 76%
CC[C@]1(O)C[C@H]2CN(CCc3c([nH]c4ccccc34)[C@@](C(=O)OC)(c3cc4c(cc3OC)N(C)[C@H]3[C@@](O)(C(=O)NCCSC)[C@H](O)[C@]5(CC)C=CCN6CC[C@]43[C@@H]65)C2)C1.O=S(=O)(O)O	Toxic	0%	58%	Toxic	0%	163%	Activity (CHO [11]): 15%; Activity (P388/VCR [12]): 42%; Activity (P388/VCR [13]): 6%; Activity (P388/VCR [14]): 20%; Activity (CHO [15]): 3%; Activity (CHO [16]): 15%
CC[C@]1(O)C[C@H]2CN(CCc3c([nH]c4ccccc34)[C@@](C(=O)OC)(c3cc4c(cc3OC)N(C)[C@H]3[C@@](O)(C(=O)NCCCSC)[C@H](O)[C@]5(CC)C=CCN6CC[C@]43[C@@H]65)C2)C1.O=S(=O)(O)O	Toxic	0%	141%	Toxic	0%	101%	
CC[C@]1(O)C[C@H]2CN(CCc3c([nH]c4ccccc34)[C@@](C(=O)OC)(c3cc4c(cc3OC)N(C)[C@H]3[C@@](O)(C(N)=O)[C@H](OC(C)=O)[C@]5(CC)C=CCN6CC[C@]43[C@@H]65)C2)C1.O=S(=O)(O)O							Activity (CHO [11]): 40%; Activity (Mus musculus [17]): Toxic; Activity (CHO [15]): 3%; Activity (CHO [16]): 15%
CC[C@]1(O)C[C@H]2CN(CCc3c([nH]c4ccccc34)[C@@](C(=O)OC)(c3cc4c(cc3OC)N(C)[C@H]3[C@@](O)(C(=O)NC)[C@H](OC(C)=O)[C@]5(CC)C=CCN6CC[C@]43[C@@H]65)C2)C1.O=S(=O)(O)O							Activity (Mus musculus [17]): Toxic; inhibition in vivo at 0.2 mg/kg [18]: 51%
CC[C@]1(O)C[C@H]2CN(CCc3c([nH]c4ccccc34)[C@@](C(=O)OC)(c3cc4c(cc3OC)N(C)[C@H]3[C@@](O)(C(=O)NCCNC(C)=O)[C@H](OC(C)=O)[C@]5(CC)C=CCN6CC[C@]43[C@@H]65)C2)C1							inhibition in vivo at 0.25 mg/kg [19]: 51%; inhibition in vivo at 0.125 mg/kg [20]: 0%; inhibition in vivo at 0.5 mg/kg [21]: 76%
